Measurements: ChEMBL document CHEMBL3244252, “Adriamycin analogues. 3. Synthesis of N-alkylated anthracyclines with enhanced efficacy and reduced cardiotoxicity” (J Med Chem, 1979)

Key:
P388 [1] = experiment: Antitumor activity against mouse P388 cells allografted in CDF/BDF mouse assessed as survival time at 18.8 mg/kg, ip administered as qd on day 5, 9, 13; format: functional; details: route intraperitoneal
L1210 [2] = experiment: Selectivity ratio of ED50 for inhibition of DNA synthesis in mouse L1210 cells to ED50 for inhibition of RNA synthesis in mouse L1210 cells; format: functional
How it was run: (§1)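 L1210 leukemia cells. Drugs were first dissolved in Me2SO to a final 1% Me2SO in the assay medium. Inhibition of DNA and RNA synthesis was measured separately and reported as ED50 (50% inhibitory dose, μM). Selectivity is the ratio of the DNA ED50 to the RNA ED50.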

L1210 [3] = experiment: Inhibition of RNA synthesis in mouse L1210 cells; format: functional; details: read-out: ED50 (the source's name); how it was run: as §1
L1210 [4] = experiment: Inhibition of DNA synthesis in mouse L1210 cells; format: functional; details: read-out: ED50 (the source's name); how it was run: as §1
P388 [5] = experiment: Antitumor activity against mouse P388 cells allografted in CDF/BDF mouse assessed as survival time at 3.13 mg/kg, ip administered as qd for 1 to 9 days relative to control; format: functional; details: route intraperitoneal
Calf thymus DNA = experiment: Binding affinity to calf thymus DNA assessed as change in melting temperature; format: nucleic-acid assay; details: Bos taurus
How it was run: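 Drug first dissolved in Me2SO to a final 5% Me2SO in the assay medium. DNA binding is read as the shift in DNA melting temperature (ΔTm). ΔTm below 1 is taken as insignificant binding.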

Salmonella typhimurium [6] = experiment: Toxicity in Salmonella typhimurium TA98 assessed as concentration required to cause mortality per plate; format: organism-based; details: salmonella enterica subsp. enterica serovar typhimurium
How it was run: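 Ames plate test with Salmonella typhimurium tester strain TA98. Compounds were tested over ranges from 0–20 up to 0–100 µg/plate, depending on compound. The toxicity level is reported in µg/plate.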

Salmonella typhimurium [7] = experiment: Mutagenicity in Salmonella typhimurium TA98 assessed as number of revertants by Ames test in absence of microsomal activation; format: toxicity, organism-based; details: salmonella enterica subsp. enterica serovar typhimurium
How it was run: (§2)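 Ames plate test using Salmonella typhimurium tester strain TA98. Compounds were tested over dose ranges of 0-20 to 0-100 µg/plate, depending on the compound, and the toxicity level per plate was noted. Mutagenicity is expressed as revertants produced per nmol of compound.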

Salmonella typhimurium [8] = experiment: Mutagenicity in Salmonella typhimurium TA98 assessed as number of revertants by Ames test in presence of microsomal activation; format: toxicity, organism-based; details: salmonella enterica subsp. enterica serovar typhimurium; how it was run: as §2
P388 [9] = experiment: Antitumor activity against mouse P388 cells allografted in CDF/BDF mouse assessed as survival time at 1.56 mg/kg, ip administered as qd for 1 to 9 days relative to control; format: functional; details: route intraperitoneal
P388 [10] = experiment: Antitumor activity against mouse P388 cells allografted in CDF/BDF mouse assessed as survival time at 37.5 mg/kg, ip administered as qd on day 5, 9, 13; format: functional; details: route intraperitoneal
P388 [11] = experiment: Antitumor activity against ip dosed mouse P388 cells allografted in CDF/BDF mouse assessed as survival time administered as qd for 1 to 9 days relative to control; format: functional
P388 [12] = experiment: Antitumor activity against mouse P388 cells allografted in CDF/BDF mouse assessed as survival time at 6.25 mg/kg, ip administered as qd for 1 to 9 days relative to control; format: functional; details: route intraperitoneal
P388 [13] = experiment: Antitumor activity against mouse P388 cells allografted in CDF/BDF mouse assessed as survival time at 0.78 mg/kg, ip administered as qd for 1 to 9 days relative to control; format: functional; details: route intraperitoneal
Rattus norvegicus = species on record: Rattus norvegicus; experiment: Cardiotoxicity in rat assessed as minimum cumulative cardiotoxic dose by Zbinden test; format: toxicity, organism-based; details: in vivo
How it was run: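 Zbinden cardiotoxicity assay in rats. Drug was given cumulatively, with ECG monitoring. Value is the minimum total dose (mg/kg) that causes significant ECG alterations.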

P388 [14] = experiment: Antitumor activity against mouse P388 cells allografted in CDF/BDF mouse assessed as survival time at 8 mg/kg, ip administered as qd on day 5, 9, 13; format: functional; details: route intraperitoneal
P388 [15] = experiment: Antitumor activity against mouse P388 cells allografted in CDF/BDF mouse assessed as survival time at 3.12 mg/kg, ip administered as qd for 1 to 9 days relative to control; format: functional; details: route intraperitoneal
P388 [16] = experiment: Antitumor activity against mouse P388 cells allografted in CDF/BDF mouse assessed as survival time at 12.5 mg/kg, ip administered as qd for 1 to 9 days relative to control; format: functional; details: route intraperitoneal
P388 [17] = experiment: Antitumor activity against mouse P388 cells allografted in CDF/BDF mouse assessed as survival time at 4 mg/kg, ip administered as qd for 1 to 9 days relative to control; format: functional; details: route intraperitoneal
P388 [18] = experiment: Antitumor activity against mouse P388 cells allografted in CDF/BDF mouse assessed as survival time at 25 mg/kg, ip administered as qd on day 5, 9, 13; format: functional; details: route intraperitoneal
P388 [19] = experiment: Antitumor activity against mouse P388 cells allografted in CDF/BDF mouse assessed as survival time at 18 mg/kg, ip administered as qd on day 5, 9, 13; format: functional; details: route intraperitoneal

SMILES | Ratio ED50 (L1210 [2]) | EC50 (L1210 [3]) | EC50 (L1210 [4]) | ΔTm (Calf thymus DNA) | Activity (Salmonella typhimurium [8]) | also measured
COc1cccc2c1C(=O)c1c(O)c3c(c(O)c1C2=O)C[C@@](O)(C(=O)CO)C[C@@H]3O[C@H]1C[C@H](NCc2ccccc2)[C@H](O)[C@H](C)O1.Cl | 7.2 | 0.09 µM | 0.65 µM | 11.3 °C |  | T/C (P388 [1]): 190%; T/C (P388 [5]): 185%
COc1cccc2c1C(=O)c1c(O)c3c(c(O)c1C2=O)C[C@@](O)(C(=O)CO)C[C@@H]3O[C@H]1C[C@H](N2CCCCC2)[C@H](O)[C@H](C)O1.Cl | 17.5 | 0.04 µM | 0.7 µM | 15.4 °C | 1 nmol⁻¹ | Activity (Salmonella typhimurium [6]): 20 µg; Activity (Salmonella typhimurium [7]): Non-toxic; T/C (P388 [5]): 190%
COc1cccc2c1C(=O)c1c(O)c3c(c(O)c1C2=O)C[C@@](O)(C(O)CO)C[C@@H]3O[C@H]1C[C@H](NCc2ccccc2)[C@H](O)[C@H](C)O1.Cl (stereo partly specified) | 4.8 | 0.29 µM | 1.4 µM | 7.6 °C |  | T/C (P388 [9]): 176%; T/C (P388 [10]): 135%
CCCCCCCCCCN[C@H]1C[C@H](O[C@H]2C[C@](O)(C(C)=O)Cc3c(O)c4c(c(O)c32)C(=O)c2c(OC)cccc2C4=O)O[C@@H](C)[C@H]1O.Cl | 1.3 | 2.6 µM | 3.3 µM | 7 °C |  | T/C (P388 [11]): <125%
COc1cccc2c1C(=O)c1c(O)c3c(c(O)c1C2=O)C[C@@](O)(C(=O)CO)C[C@@H]3O[C@H]1C[C@H](N(Cc2ccccc2)Cc2ccccc2)[C@H](O)[C@H](C)O1.Cl | 22.8 | 4.8 µM | 110 µM | 0 °C |  | T/C (P388 [12]): 175%
COc1cccc2c1C(=O)c1c(O)c3c(c(O)c1C2=O)C[C@@](O)(C(C)O)C[C@@H]3O[C@H]1C[C@H](NCc2ccccc2)[C@H](O)[C@H](C)O1.Cl (stereo partly specified) | 5.3 | 0.32 µM | 1.7 µM | 6.25 °C |  | T/C (P388 [12]): 221%
COc1cccc2c1C(=O)c1c(O)c3c(c(O)c1C2=O)C[C@@](O)(C(C)=O)C[C@@H]3O[C@H]1C[C@H](N)[C@H](O)[C@H](C)O1 [DAUNORUBICIN] |  | 0.33 µM | 0.66 µM |  | 100 nmol⁻¹ | T/C (P388 [13]): 160%; MTC (Rattus norvegicus): 14 mg/kg; Activity (Salmonella typhimurium [6]): 5 µg; T/C (P388 [14]): 132%
CCN(CC)[C@H]1C[C@H](O[C@H]2C[C@](O)(C(=O)CO)Cc3c(O)c4c(c(O)c32)C(=O)c2c(OC)cccc2C4=O)O[C@@H](C)[C@H]1O.Cl | 3.3 | 0.21 µM | 0.7 µM | 14.6 °C |  | T/C (P388 [5]): 171%
CCCCCCCCCCN(CCCCCCCCCC)[C@H]1C[C@H](O[C@H]2C[C@](O)(C(C)=O)Cc3c(O)c4c(c(O)c32)C(=O)c2c(OC)cccc2C4=O)O[C@@H](C)[C@H]1O.Cl | 2.1 | 130 µM | 280 µM | 0.1 °C |  | T/C (P388 [11]): <125%
COc1cccc2c1C(=O)c1c(O)c3c(c(O)c1C2=O)C[C@@](O)(C(=O)CO)C[C@@H]3O[C@H]1C[C@H](N(C)C)[C@H](O)[C@H](C)O1.Cl | 5.2 | 0.12 µM | 0.62 µM | 17.5 °C | 1 nmol⁻¹ | MTC (Rattus norvegicus): 6 mg/kg; Activity (Salmonella typhimurium [6]): 20 µg; Activity (Salmonella typhimurium [7]): Non-toxic
COc1cccc2c1C(=O)c1c(O)c3c(c(O)c1C2=O)C[C@@](O)(C(C)=O)C[C@@H]3O[C@H]1C[C@H](NCc2ccccc2)[C@H](O)[C@H](C)O1.Cl | 9.4 | 0.17 µM | 1.6 µM | 10.2 °C | 0.5 nmol⁻¹ | T/C (P388 [1]): 184%; Activity (Salmonella typhimurium [7]): Non-toxic; T/C (P388 [15]): 185%
COc1cccc2c1C(=O)c1c(O)c3c(c(O)c1C2=O)C[C@@](O)(C(C)=O)C[C@@H]3O[C@H]1C[C@H](NC(C)C)[C@H](O)[C@H](C)O1.Cl | 3.4 | 0.32 µM | 1.1 µM | 10.6 °C |  | T/C (P388 [16]): 199%
COc1cccc2c1C(=O)c1c(O)c3c(c(O)c1C2=O)C[C@@](O)(C(C)=O)C[C@@H]3O[C@H]1C[C@H](N(C)C)[C@H](O)[C@H](C)O1.Cl | 10.4 | 0.064 µM | 0.67 µM |  | 0 nmol⁻¹ | MTC (Rattus norvegicus): 11 mg/kg; Activity (Salmonella typhimurium [6]): 20 µg; Activity (Salmonella typhimurium [7]): Non-toxic
CCN(CC)[C@H]1C[C@H](O[C@H]2C[C@](O)(C(C)=O)Cc3c(O)c4c(c(O)c32)C(=O)c2c(OC)cccc2C4=O)O[C@@H](C)[C@H]1O.Cl | 5.2 | 0.13 µM | 0.67 µM | 13.6 °C |  | T/C (P388 [17]): 178%
COc1cccc2c1C(=O)c1c(O)c3c(c(O)c1C2=O)C[C@@](O)(C(C)O)C[C@@H]3O[C@H]1C[C@H](N(Cc2ccccc2)Cc2ccccc2)[C@H](O)[C@H](C)O1.Cl (stereo partly specified) | 29.1 | 7.6 µM | 220 µM | 0.6 °C | 0.5 nmol⁻¹ | Activity (Salmonella typhimurium [7]): Non-toxic; T/C (P388 [18]): 183%; T/C (P388 [16]): 231%
COc1cccc2c1C(=O)c1c(O)c3c(c(O)c1C2=O)C[C@@](O)(C(=O)CO)C[C@@H]3O[C@H]1C[C@H](N)[C@H](O)[C@H](C)O1 [DOXORUBICIN] | 2.6 | 0.58 µM | 1.5 µM | 13.4 °C |  | T/C (P388 [13]): 197%; MTC (Rattus norvegicus): 11 mg/kg; T/C (P388 [14]): 159%
COc1cccc2c1C(=O)c1c(O)c3c(c(O)c1C2=O)C[C@@](O)(C(O)CO)C[C@@H]3O[C@H]1C[C@H](N2CCCCC2)[C@H](O)[C@H](C)O1.Cl (stereo partly specified) | 7.2 | 0.1 µM | 0.72 µM | 12.5 °C |  | T/C (P388 [9]): 157%; T/C (P388 [19]): 143%
